Assay results taken from PubChem BioAssay.
Activity calls are given as the source filed them.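 How the source made its calls, unless noted: active means inhibition at or above 50% at 10 µM; inactive means inhibition below 50%.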

Key:
[1] = inhibitors of TNFa-induced NFkB p65 translocation, primary screen, imaging, HUVEC, MLSMR starter and 10KST1 sets (AID 438;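 active means inhibition above 20% together with a positive visual image hit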;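 further: compound added about 3h40 before a 20 min TNFalpha stimulation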;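 on inhibition: signal is the nuclear over cytoplasmic p65 intensity ratio per well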); conditions: HUVEC TNFa-induced p65 nuclear translocation; cell count: measured here: nuclei count (cytotoxicity indicator), at 2.08 µM; inhibition: at 2 µM, stronger effect = higher value, 0% TNFa-plus-vehicle, 100% no-TNFa wells
[2] = inhibitors of mutant huntingtin aggregation, primary screen, imaging, exon1htt(103Q)mCFP cells, high-content imaging (AID 483;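 active means visual image review flags a hit and inhibition of aggregation exceeds 20%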;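 further: compound exposure lasted 3 days before fixation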;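 on nuclei count: percent of the per-plate median nuclei count of sample wells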); conditions: exon1htt(103Q)mCFP cell line, aggregate imaging, at 2 µM; inhibition of aggregation: stronger effect = higher value; nuclei count: measured here: cell count, toxicity
[3] = inhibitors of E-selectin induction by TNFa, primary screen, imaging, HUVEC, immunofluorescence, MLSMR starter and 10KST1 sets (AID 487;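 active means visually confirmed hit in the image check and inhibition above 20%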;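 on inhibition: signal is fraction of cell area covered by stained E-selectin grains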;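 on nuclei count: 100% = median nuclei count of all wells on the same plate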); conditions: HUVEC TNFalpha-induced E-selectin immunofluorescence imaging, at 2 µM; inhibition: stronger effect = higher value; nuclei count: measured here: cell number, toxicity
[4] = target: Voltage-gated potassium channel subunit beta-2 (Rattus norvegicus) (UniProt P62483); assay: KvBeta enzyme negative modulators, primary screen, biochemical, NADPH fluorescence (AID 622;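 active means fluorescence slope higher than the sample average by over 3 SD, cut at about -0.22 in these data, passing the limit was not always enough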;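 further: slope of raw intensity against log time taken from 70 to 1610 s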); conditions: recombinant KvBeta, 4-cyanobenzaldehyde reduction, at 10 µM, stronger effect = higher value
[5] = target: Voltage-gated potassium channel subunit beta-2 (Rattus norvegicus) (UniProt P62483); assay: KvBeta positive modulators, primary screen, biochemical, NADPH fluorescence (AID 623;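 active means NADPH fluorescence slope more negative than the mean of all samples by about 3 SD, 99.7% confidence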;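 further: fluorescence intensity change per second fitted from 20 to 320 s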); conditions: Recombinant KvBeta, NADPH fluorescence decrease slope, 10 min; at 10 µM; stronger effect = lower value
[6] = target: Muscarinic acetylcholine receptor M4 (Homo sapiens) (UniProt P08173); assay: compounds altering M4/GIRK thallium flux, either direction, primary screen, M4 allosteric agonist project, cell-based, HEK293 M4/GIRK, BTC-AM (AID 625;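 active means fluorescence slope after compound addition differing from the mean of all tested samples at 99.7% confidence, mostly higher but some lower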;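 further: thallium influx through GIRK channels coupled to M4 in HEK293 cells with BTC-AM dye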); conditions: at 10 µM, actives lie on both sides
In short: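 Material: M4/GIRK1/GIRK2 stable HEK293 cell line. Medium: pH 7.3 thallium assay buffer. Dosing: single compound concentration, 10 µM final. Schedule: 1 h dye loading, 2 min kinetic read. Measured by: kinetic fluorescence with BTC-AM dye. Read-out: post-addition slope, 15–24 s, of baseline-normalized fluorescence. Benchmarks: carbachol and DMSO controls.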

[7] = inhibitors of Sendai virus-induced IRF3 signaling, primary screen, TLR/RLR signaling modifier project, cell-based, Sendai virus stimulus, luciferase, 10K MLSCN set (AID 602276); conditions: HEK293 RL24 IRF3 luciferase reporter, at 10 µM, stronger effect = higher value;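 further: firefly luciferase from ISG56 promoter only with Renilla not read in this screen; 0% = Sendai virus plus DMSO and 100% = medium plus DMSO without virus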
[8] = inhibitors of poly I:C-induced TLR3 signaling, primary screen, cell-based, poly I:C stimulus, luciferase, 10K MLSCN set (AID 602277;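 active means inhibition of the reporter signal at or above 50%; inactive means inhibition below 50%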); conditions: HEK293-TLR3 RL24 IRF3 luciferase reporter, at 10 µM, stronger effect = higher value
[9] = target: Alpha-2C adrenergic receptor (Homo sapiens) (UniProt P18825); assay: modulators of alpha2C/GIRK thallium flux, primary screen, cell-based, HEK293 alpha2C/GIRK1/2 (AID 624;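 active means fluorescence slope after compound addition differing from the mean of all screened samples at 99.7% confidence, in either direction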;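 further: slope of fluorescence ratio to pre-addition baseline per second over 15 to 24 s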); conditions: thallium flux BTC fluorescence, at 10 µM, actives lie on both sides
[10] = inhibitors of larval lipid processing in zebrafish, primary screen, whole organism, PED6 fluorescence, gall bladder and intestine (AID 686;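 active means a full or partial loss of lipid-probe fluorescence in the fish gall bladder, intestine or both, judged by eye; inactive means no fluorescence loss, or compound toxic to the fish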;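 further: larvae 5 to 7 days old with five fish per well; signal comes from phospholipase A2 cleavage of quenched PED6 carried via bile; overnight exposure to compound and PED6 before scoring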); conditions: Zebrafish larvae PED6 lipid processing, fluorescence scoring; screened at 20 µM (by protocol)
In short: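 System: live zebrafish larvae aged 5-7 days, whole organism; measure: graded gall bladder and intestinal fluorescence inhibition per well; incubation: overnight exposure; reagent: ingested quenched lipid PED6 at 100 nM; signal: By-eye fluorescence microscopy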

Chain of Voltage-gated potassium channel subunit beta-2 (Rattus norvegicus) (P62483 whole entry, looked up): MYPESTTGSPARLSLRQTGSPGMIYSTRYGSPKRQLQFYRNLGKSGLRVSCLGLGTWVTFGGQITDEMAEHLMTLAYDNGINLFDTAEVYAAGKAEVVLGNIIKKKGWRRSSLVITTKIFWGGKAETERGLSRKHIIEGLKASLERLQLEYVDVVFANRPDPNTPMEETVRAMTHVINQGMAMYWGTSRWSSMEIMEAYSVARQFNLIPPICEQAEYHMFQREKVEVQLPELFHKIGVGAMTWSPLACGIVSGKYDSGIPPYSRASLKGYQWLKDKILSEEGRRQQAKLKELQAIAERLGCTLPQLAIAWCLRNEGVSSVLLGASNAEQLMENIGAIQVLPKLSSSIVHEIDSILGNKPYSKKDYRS
Chain of Alpha-2C adrenergic receptor (Homo sapiens) (P18825 whole entry, looked up): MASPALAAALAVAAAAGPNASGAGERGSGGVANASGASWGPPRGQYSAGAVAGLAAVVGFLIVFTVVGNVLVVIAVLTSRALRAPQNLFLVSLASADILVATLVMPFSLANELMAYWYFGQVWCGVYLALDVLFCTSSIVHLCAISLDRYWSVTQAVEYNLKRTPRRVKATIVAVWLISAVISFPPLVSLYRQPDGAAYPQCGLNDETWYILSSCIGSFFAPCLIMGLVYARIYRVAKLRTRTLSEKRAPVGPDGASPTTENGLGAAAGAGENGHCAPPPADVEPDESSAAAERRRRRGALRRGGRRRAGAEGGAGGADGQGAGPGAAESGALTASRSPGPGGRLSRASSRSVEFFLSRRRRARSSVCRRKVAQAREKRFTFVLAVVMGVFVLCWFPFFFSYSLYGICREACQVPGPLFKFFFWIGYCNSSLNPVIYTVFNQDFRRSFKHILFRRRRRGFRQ
Chain of Muscarinic acetylcholine receptor M4 (Homo sapiens) (P08173 whole entry, looked up): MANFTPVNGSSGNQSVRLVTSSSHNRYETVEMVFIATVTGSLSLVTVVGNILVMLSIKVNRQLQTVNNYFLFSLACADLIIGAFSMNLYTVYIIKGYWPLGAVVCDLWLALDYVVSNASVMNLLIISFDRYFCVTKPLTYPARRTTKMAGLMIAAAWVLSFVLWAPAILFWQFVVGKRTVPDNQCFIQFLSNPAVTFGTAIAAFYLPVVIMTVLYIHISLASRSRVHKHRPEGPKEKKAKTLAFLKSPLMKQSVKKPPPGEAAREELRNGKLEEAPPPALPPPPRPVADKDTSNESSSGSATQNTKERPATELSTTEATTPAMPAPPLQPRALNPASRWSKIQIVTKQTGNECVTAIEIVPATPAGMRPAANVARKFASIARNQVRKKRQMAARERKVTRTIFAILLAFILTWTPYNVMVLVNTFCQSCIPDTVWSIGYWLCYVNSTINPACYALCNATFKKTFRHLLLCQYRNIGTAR

Compound | cell count [1] | inhibition [1] | inhibition of aggregation [2] | nuclei count [2] [%] | inhibition [3] | nuclei count [3] [%] | fluorescence slope [4] | NADPH fluorescence slope [5] | fluorescence slope [6] | inhibition [7] | inhibition [8] | slope [9] | outcome [10]
O=C1CN(C(=O)CN2CCCC2)C(c2ccccc2)c2cc(Br)ccc2N1 (stereo unspecified) | 393 | -1.2% (inactive) | -15.4% (inactive) | 83.1 | -23.4% (inactive) | 123 | -0.512 (inactive) | -6.6e-05 (inactive) | 0.00427 (inactive) | -0.203% (inactive) | 21.9% (inactive) |  | 
c1ccc(-c2noc(-c3cccnc3)n2)nc1 | 359 | -2.1% (inactive) | 0.3% (inactive) | 102 | -85.3% (inactive) | 96.9 | -0.575 (inactive) | -4.4e-05 (inactive) | 0.00712 (inactive) | 0.927% (inactive) | -38.1% (inactive) |  | 
Cc1cnc(-c2nnc(N(C)C(=O)C3CCOC3)s2)cn1 (stereo unspecified) | 340 | -12.1% (inactive) | 26.6% (inactive) | 79 | 41.6% (inactive) | 88.5 | -0.552 (inactive) | -6.2e-06 (inactive) | 0.00481 (inactive) | -2.32% (inactive) | -11.8% (inactive) |  | 
CN1CCc2nc(SCC(=O)Nc3ccc(F)cc3)c(C#N)cc2C1 | 646 | -14.8% (inactive) | -16.9% (inactive) | 101 | -75.1% (inactive) | 101 | -0.456 (inactive) | 0.000133 (inactive) | 0.00558 (inactive) | -24.5% (inactive) | -52.9% (inactive) |  | 
Cc1cc(C)c(S(=O)(=O)N(C)CC(N)=O)c(C)c1 | 320 | 5.1% (inactive) | -7.6% (inactive) | 103 | -60.9% (inactive) | 111 | -0.489 (inactive) | 4.3e-05 (inactive) | 0.00514 (inactive) | -4.02% (inactive) | -17.9% (inactive) |  | 
COc1ccc(C2=NOC(C(=O)NCc3ccc(F)cc3)C2)cc1OC (stereo unspecified) | 601 | 14.3% (inactive) | -82.4% (inactive) | 2.5 | -172% (inactive) | 99.1 | -0.493 (inactive) | 4.2e-05 (inactive) | 0.00618 (inactive) | 22.8% (inactive) | 82.8% (active) |  | 
CCOC(=O)C1C(=O)NC(SCC(=O)Nc2nccs2)=C(C#N)C1c1ccccc1OCC (stereo unspecified) | 605 | -27.7% (inactive) | -20.6% (inactive) | 120 | 20.7% (inactive) | 104 | -0.454 (inactive) | -3.1e-05 (inactive) | 0.00515 (inactive) | 19.6% (inactive) | 20.1% (inactive) |  | 
Cc1ccc(CN2C(=O)CCC2C(=O)NCCCN2CCCC(C)C2)cc1 (stereo unspecified) | 436 | 6.9% (inactive) | -3.9% (inactive) | 106 | -43.5% (inactive) | 129 | -0.434 (inactive) | -2.5e-05 (inactive) |  | -5.02% (inactive) | 4.05% (inactive) | 0.0056 (inactive) | inactive
COc1cccc(CN(C(=O)c2cc3ccccc3oc2=O)C2CC2)c1 | 459 | -6.2% (inactive) | -16% (inactive) | 108 | -52.3% (inactive) | 137 | -0.51 (inactive) | -2.3e-05 (inactive) | 0.00464 (inactive) | -43.3% (inactive) | -136% (inactive) |  | 
C=CCn1cc(C(=O)NCCOC)c(=O)c2cc(S(=O)(=O)N(CC)CC)ccc21 | 580 | -15.8% (inactive) | 7.1% (inactive) | 81.2 | -11.3% (inactive) | 115 | -0.607 (inactive) | 1.4e-05 (inactive) | 0.00635 (inactive) | 7.34% (inactive) | 17.4% (inactive) |  | 
Cc1c(C(=O)NCc2cccnc2)sc2ncn(CC(=O)N3CCCCC3C)c(=O)c12 (stereo unspecified) | 477 | -7% (inactive) | -3.4% (inactive) | 89.7 | -51.3% (inactive) | 70.3 | -0.555 (inactive) | -1.4e-05 (inactive) | 0.00535 (inactive) | 18.5% (inactive) | 23.8% (inactive) |  | 
CCOC(=O)C1CCN(S(=O)(=O)c2cc(Cl)c(C)cc2OC)CC1 | 441 | -9.5% (inactive) | -0.9% (inactive) | 109 | -41% (inactive) | 116 | -0.587 (inactive) | 1.4e-05 (inactive) | 0.00585 (inactive) | 19.9% (inactive) | 38.6% (inactive) |  | 
NC(=O)C1CCN(CC(=O)N2c3ccccc3CCc3ccccc32)CC1 | 409 | -16.8% (inactive) | -2.8% (inactive) | 107 | -20.9% (inactive) | 154 | -0.587 (inactive) | -5.7e-05 (inactive) | 0.00441 (inactive) | 15.6% (inactive) | 23.9% (inactive) |  | 
CCOC(=O)N1CCN(C(=O)c2ccc3c(=O)n(CCc4ccccc4)c(=O)[nH]c3c2)CC1 | 784 | -7.8% (inactive) | 5.4% (inactive) | 111 | -60% (inactive) | 115 | -0.307 (inactive) | 4.7e-06 (inactive) | 0.00774 (inactive) | -16.4% (inactive) | -40% (inactive) |  | 
CCOC(=O)c1ccc2[nH]c3c(c2c1)CCCCC3=O | 681 | -11% (inactive) | -12.9% (inactive) | 106 | 32% (inactive) | 96.5 | -0.389 (inactive) | -5.3e-05 (inactive) |  | -36.8% (inactive) | -77.8% (inactive) | 0.00399 (inactive) | inactive
O=C(CS(=O)(=O)c1cn(Cc2ccc(F)cc2)c2ccccc12)N1CCCCC1 | 474 | -0.2% (inactive) | -5% (inactive) | 116 | 16.9% (inactive) | 110 | -0.303 (inactive) | -6.4e-05 (inactive) | 0.00645 (inactive) | 3.28% (inactive) | 11.2% (inactive) |  | 
CCCN(CCO)Cc1cccc(Br)c1 | 492 | -1.1% (inactive) | 7.9% (inactive) | 93.6 | -109% (inactive) | 109 | -0.437 (inactive) | 2.5e-05 (inactive) | 0.00547 (inactive) | 14.5% (inactive) | 19.3% (inactive) |  | 
CCCCSc1nc2c(cnn2-c2ccc(Cl)cc2)c(=O)[nH]1 | 233 | -0.3% (inactive) | 6.5% (inactive) | 103 | -23.4% (inactive) | 111 | -0.426 (inactive) | -9.3e-05 (inactive) | 0.00579 (inactive) | 16.7% (inactive) | 16.6% (inactive) |  | 
CCCCC(CC)Cn1c2nc3ccccc3nc2c2c(=N)oc(C)nc21 (stereo unspecified) | 624 | 15.7% (inactive) | 23.1% (inactive) | 64.9 | -5.3% (inactive) | 97.3 | -0.196 (inactive) | 4.4e-06 (inactive) | 0.00498 (inactive) | 16.1% (inactive) | 15.4% (inactive) |  | 
COc1cccc(OC)c1C(=O)n1nc(C)cc1C | 489 | -18.1% (inactive) | -12.3% (inactive) | 99.8 | -10.8% (inactive) | 95.6 | -0.591 (inactive) | -3.7e-05 (inactive) | 0.00413 (inactive) | 14.5% (inactive) | 4.66% (inactive) |  | 
N#Cc1cnc2sc3ccccc3n2c1=N | 332 | -12.6% (inactive) | 5.1% (inactive) | 119 | -14.8% (inactive) | 106 | -0.554 (inactive) | 7.2e-06 (inactive) | 0.00378 (inactive) | -9.74% (inactive) | -37.6% (inactive) |  | 
CN(C)c1nc(Nc2ccc(Cl)cc2)nc(OCC#N)n1 | 387 | -23% (inactive) | -6.1% (inactive) | 78.6 | -109% (inactive) | 128 | -0.574 (inactive) | 1.7e-05 (inactive) | 0.00241 (inactive) | 24.2% (inactive) | 37.1% (inactive) |  | 
COc1ccc(CC(=O)Nc2cc(Cl)ccc2O)cc1 | 605 | -9.3% (inactive) | 12% (inactive) | 99.8 | -72% (inactive) | 108 | -0.409 (inactive) | -1.5e-05 (inactive) |  | -8.56% (inactive) | -1.02% (inactive) | 0.00576 (inactive) | inactive
CCC1C(=O)n2nc(-c3ccccc3)cc2N=C1C (stereo unspecified) | 330 | 0% (inactive) | -7.3% (inactive) | 102 | -4.1% (inactive) | 114 | -0.506 (inactive) | -4.6e-05 (inactive) | 0.006 (inactive) | -22% (inactive) | -37% (inactive) |  | 
COC(=O)Cc1[nH]nc2c1C(C1C=CCCC1)C(C#N)=C(N)O2 (stereo unspecified) | 592 | 5.7% (inactive) | 7.6% (inactive) | 90.6 | -0.2% (inactive) | 117 | -0.41 (inactive) | 2.6e-05 (inactive) | 0.00509 (inactive) | 18.7% (inactive) | 26.3% (inactive) |  | 
CC1CCN(C(=O)c2cc(-c3ccc(Cl)c(Cl)c3)on2)CC1 | 435 | 0.9% (inactive) | 4.2% (inactive) | 94 | 6.5% (inactive) | 91.7 | -0.449 (inactive) | -3.4e-05 (inactive) | 0.00453 (inactive) | -41% (inactive) | -89% (inactive) |  | 
COC(=O)C1CCN(C(=O)CSc2nnc(-c3ccncc3)o2)CC1 | 682 | -6.4% (inactive) | 22.4% (inactive) | 59.8 | -9.5% (inactive) | 109 | -0.57 (inactive) | -5.5e-05 (inactive) | 0.0106 (inactive) | -9.36% (inactive) | -15.6% (inactive) |  | 
COCCNc1nc(C(C)(C)C)nc2c1nnn2Cc1ccccc1Cl | 419 | 15.8% (inactive) | 1% (inactive) | 106 | 14.6% (inactive) | 111 | -0.462 (inactive) | -1.9e-06 (inactive) | 0.00616 (inactive) | -0.805% (inactive) | 56% (active) |  | 
